Data as given in ChEMBL document CHEMBL3351780, “Novel hybrids of metronidazole and quinolones: synthesis, bioactive evaluation, cytotoxicity, preliminary antimicrobial mechanism and effect of metal ions on their transportation by human serum albumin” (Eur J Med Chem, 2014).
≈ marks a conversion by molar mass, not a printed value.

Experiments:
Albumin [1] = target: T1, Albumin (Homo sapiens, UniProt P02768); experiment: Drug transport index, ratio of Kb to K0 for human serum albumin by fluorescence spectrophotometry in presence of Ni2+; type: ADME
T1 sequence (P02768 whole entry): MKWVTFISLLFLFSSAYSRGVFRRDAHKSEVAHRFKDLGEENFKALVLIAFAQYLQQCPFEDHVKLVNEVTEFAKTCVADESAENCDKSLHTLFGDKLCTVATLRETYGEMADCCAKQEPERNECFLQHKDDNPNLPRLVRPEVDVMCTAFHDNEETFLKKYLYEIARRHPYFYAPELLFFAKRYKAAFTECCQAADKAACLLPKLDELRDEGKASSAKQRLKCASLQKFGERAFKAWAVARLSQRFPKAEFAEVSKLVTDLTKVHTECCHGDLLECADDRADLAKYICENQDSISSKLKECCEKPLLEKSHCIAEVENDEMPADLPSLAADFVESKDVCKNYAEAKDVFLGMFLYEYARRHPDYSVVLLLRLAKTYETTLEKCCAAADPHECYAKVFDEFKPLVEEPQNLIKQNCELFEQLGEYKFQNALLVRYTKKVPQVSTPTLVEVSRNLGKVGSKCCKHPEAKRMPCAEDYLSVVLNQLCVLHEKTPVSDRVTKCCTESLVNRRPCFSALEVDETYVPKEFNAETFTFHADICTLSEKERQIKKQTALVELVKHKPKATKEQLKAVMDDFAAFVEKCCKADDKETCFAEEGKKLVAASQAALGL
Procedure, shortened: (§1)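 HSA in Tris-HCl (0.05 M Tris, 0.15 M NaCl, pH 7.4) with compound, in the presence of CaCl2, KCl, MgCl2 or NiCl2. Fluorescence was excited at 295 nm and emission recorded from 300 to 450 nm at 298 K, with 2.5 nm slits. Binding constants with the metal ion (Kb) and without it (K0) were expressed as Kb/K0.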

Staphylococcus aureus [2] = experiment: Antibacterial activity against Staphylococcus aureus ATCC 25923 by two-fold serial dilution method; type: functional
Procedure, shortened: (§2)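 Standard two-fold serial dilution in 96-well microtest plates following NCCLS. Top dilutions printed as 32, 16, 8, 4, 2, 1, 0.5 ug/mL. Wells inoculated and held at 37 °C for 24 h. Growth judged visually and by spectrophotometer, in triplicate. MIC is the lowest concentration giving complete growth inhibition.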

Albumin [3] = target: T1, Albumin; experiment: Binding affinity to human serum albumin by fluorescence spectrophotometry in presence of K+; type: ADME; details: isolated protein
Procedure, shortened: (§3)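 HSA-compound fluorescence measured in Tris-HCl (0.05 M Tris, 0.15 M NaCl, pH 7.4) with added metal chloride (CaCl2, KCl, MgCl2 or NiCl2). Excitation 295 nm, emission 300-450 nm, 298 K, 2.5 nm slits. The metal-ion effect is expressed as the ratio Kb/K0.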

Cyberlindnera jadinii = experiment: Antifungal activity against Candida utilis after 24 hrs by microbroth dilution method; type: functional; details: Williopsis jadinii
Procedure, shortened: (§4)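 Spore suspension prepared in sterile distilled water from one-day-old cultures on Sabouraud agar, final 1-5 x 10^3 spores/mL. Compounds were serially diluted in RPMI 1640 to give eleven dilutions. Incubation at 35 °C for 24 h. Growth read visually and spectrophotometrically, in triplicate. MIC is the lowest concentration with complete inhibition.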

Escherichia coli = experiment: Antibacterial activity against Escherichia coli DH52 by two-fold serial dilution method; type: functional; procedure, shortened: as §2
Streptococcus pneumoniae = experiment: Antibacterial activity against Streptococcus pneumoniae by two-fold serial dilution method; type: functional; procedure, shortened: as §2
[4] = Cytotoxicity against human LO2 cells assessed as inhibition of cell viability at 128 ug/ml after 24 hrs by MTT assay; type: cell-based, L02; details: read-out: INH
Procedure, shortened: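 Human hepatocyte LO2 cells were plated, attached for 24 h, then exposed to the compound diluted in medium from DMSO stock, at 37 °C in 5% CO2. Viability was read by MTT at 490 nm. Inhibition was calculated as the percent reduction of viable cells versus a drug-free control, mean of three parallels.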

[5] = Cytotoxicity against human LO2 cells assessed as inhibition of cell viability at 8 ug/ml after 24 hrs by MTT assay; type: cell-based, L02; details: read-out: INH
Procedure, shortened: (§5)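 LO2 hepatocytes were plated and left to attach for 24 h. DMSO stocks were diluted in medium and added, and cells were cultured for 24 h at 37 °C in humidified 5% CO2. MTT absorbance read at 490 nm. Three parallels. Inhibition computed as percent reduction of viable cells against drug-free control.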

Micrococcus luteus = experiment: Antibacterial activity against Micrococcus luteus by two-fold serial dilution method; type: functional; procedure, shortened: as §2
[6] = Octanol-water partition co-efficient, log P of the compound by shake flask method; type: physicochemical
[7] = Cytotoxicity against human LO2 cells assessed as inhibition of cell viability at 16 ug/ml after 24 hrs by MTT assay; type: cell-based, L02; details: read-out: INH; procedure, shortened: as §5
Saccharomyces cerevisiae = experiment: Antifungal activity against Saccharomyces cerevisiae after 24 hrs by microbroth dilution method; type: functional; procedure, shortened: as §4
Calf thymus DNA = experiment: Binding affinity to calf thymus DNA by UV-vis spectroscopy; type: nucleic-acid assay; details: Bos taurus
Procedure, shortened: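 Calf thymus DNA held at a fixed concentration and titrated with increasing amounts of the compound. UV-vis absorption spectra were recorded at room temperature in 1.0 cm quartz cells, following the DNA band at 260 nm.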

[8] = Cytotoxicity against human LO2 cells assessed as inhibition of cell viability at 64 ug/ml after 24 hrs by MTT assay; type: cell-based, L02; details: read-out: INH; procedure, shortened: as §5
Albumin [9] = target: T1, Albumin; experiment: Drug transport index, ratio of Kb to K0 for human serum albumin by fluorescence spectrophotometry in presence of Mg2+; type: ADME; procedure, shortened: as §1
Candida albicans = experiment: Antifungal activity against Candida albicans ATCC 76615 after 24 hrs by microbroth dilution method; type: functional; details: ATCC 76615, 24 h; procedure, shortened: as §4
Staphylococcus aureus [10] = experiment: Antibacterial activity against methicillin-resistant Staphylococcus aureus N315 by two-fold serial dilution method; type: functional
Procedure, shortened: (§6)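 MIC read as the lowest concentration giving complete growth inhibition. Two-fold serial dilutions were made in 96-well plates following NCCLS, giving a series down to 0.5 µg/mL (…32, 16, 8, 4, 2, 1, 0.5). Plates were inoculated and incubated at 37 °C for 24 h. A DMSO-with-inoculum control without drug was included. Growth was monitored visually and spectrophotometrically, in triplicate.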

Shigella dysenteriae = experiment: Antibacterial activity against Shigella dysenteriae by two-fold serial dilution method; type: functional; procedure, shortened: as §6
Albumin [11] = target: T1, Albumin; experiment: Binding affinity to human serum albumin by fluorescence spectrophotometry in presence of Ca2+; type: ADME; details: isolated protein; procedure, shortened: as §3
[12] = Cytotoxicity against human A549 cells assessed as cell viability at 256 ug/ml after 24 hrs by CCK-8 assay; type: cell-based; details: read-out: Activity
Procedure, shortened: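 A549 cells were plated and allowed to attach for 24 h, then medium with the compound was added. The compound came from DMSO stocks diluted in medium to 8, 16, 32, 64, 128 and 256 µg/mL. Cells were kept at 37 °C in 5% CO2. Viability was read by CCK-8 absorbance at 450 nm against a drug-free control, three replicates.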

[13] = Aqueous solubility of the compound by UV-spectrophotometry; type: physicochemical
[14] = Cytotoxicity against human LO2 cells assessed as inhibition of cell viability at 32 ug/ml after 24 hrs by MTT assay; type: cell-based, L02; details: read-out: INH; procedure, shortened: as §5
Pseudomonas aeruginosa = experiment: Antibacterial activity against Pseudomonas aeruginosa by two-fold serial dilution method; type: functional; procedure, shortened: as §2
[15] = Antibacterial activity against Eberthella typhosa by two-fold serial dilution method; type: functional; procedure, shortened: as §6
Albumin [16] = target: T1, Albumin; experiment: Drug transport index, ratio of Kb to K0 for human serum albumin by fluorescence spectrophotometry in presence of Ca2+; type: ADME; procedure, shortened: as §1
Albumin [17] = target: T1, Albumin; experiment: Binding affinity to human serum albumin by fluorescence spectrophotometry; type: ADME; details: isolated protein
Procedure, shortened: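 HSA dissolved in Tris-HCl buffer (0.05 M Tris, 0.15 M NaCl, pH 7.4). Fluorescence emission scanned 300-450 nm at 298 K with excitation at 295 nm, 2.5 nm slits and 1.0 cm quartz cells.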

Albumin [18] = target: T1, Albumin; experiment: Binding affinity to human serum albumin by fluorescence spectrophotometry in presence of Ni2+; type: ADME; details: isolated protein; procedure, shortened: as §3
[19] = Dissociation constant, pKa of the compound by UV-spectroscopy; type: physicochemical
Procedure, shortened: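 DMSO stock at 4.0 × 10^-3 mol/L added to 2 mL of buffer, then shaken 10 min at room temperature. Buffers were acetate (pH 4.0–5.0), MES (5.5–6.5), HEPES (7.0–8.0) and CHES (8.5–9.4), each from 500 mM stocks. Scans ran 210–400 nm and were normalized. Absolute differences from the acid spectrum were summed at 244 and 308 nm, plotted against pH and fitted to obtain pKa.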

Pichia norvegensis = experiment: Antifungal activity against Candida mycoderma after 24 hrs by microbroth dilution method; type: functional
Albumin [20] = target: T1, Albumin; experiment: Drug transport index, ratio of Kb to K0 for human serum albumin by fluorescence spectrophotometry in presence of […]; type: ADME; procedure, shortened: as §1
Albumin [21] = target: T1, Albumin; experiment: Binding affinity to human serum albumin by fluorescence spectrophotometry in presence of Mg2+; type: ADME; details: isolated protein; procedure, shortened: as §3
Bacillus spizizenii = experiment: Antibacterial activity against Bacillus subtilis ATCC 6633 by two-fold serial dilution method; type: functional; procedure, shortened: as §2

Cc1ncc([N+](=O)[O-])n1CC(O)Cn1cc(C(=O)O)c(=O)c2ccc(C(F)(F)F)cc21 (configuration not stated)
Ratio (Albumin [1]): 1.02 | MIC (Staphylococcus aureus [2]): 4 µg/mL (≈ 9.08 µM) | Kb (Albumin [3]): 3.42 ×10⁴ L/mol | MIC (Cyberlindnera jadinii): 512 µg/mL (≈ 1160 µM) | MIC (Escherichia coli): 0.5 µg/mL (≈ 1.14 µM) | MIC (Streptococcus pneumoniae): 4 µg/mL (≈ 9.08 µM) | cytotoxicity at 24 h, 128 ug/ml [4]: 17.5% | cytotoxicity at 24 h, 8 ug/ml [5]: 3.6% | MIC (Micrococcus luteus): 1 µg/mL (≈ 2.27 µM) | logP [6]: -0.25 | cytotoxicity at 24 h, 16 ug/ml [7]: 6.7% | MIC (Saccharomyces cerevisiae): 64 µg/mL (≈ 145 µM) | Activity (Calf thymus DNA): Dose-dependent effect | cytotoxicity at 24 h, 64 ug/ml [8]: 15.2% | Ratio (Albumin [9]): 0.91 | MIC (Candida albicans): 64 µg/mL (≈ 145 µM) | MIC (Staphylococcus aureus [10]): 1 µg/mL (≈ 2.27 µM) | MIC (Shigella dysenteriae): 0.5 µg/mL (≈ 1.14 µM) | Kb (Albumin [11]): 3.61 ×10⁴ L/mol | viability at 24 h, 256 ug/ml [12]: > 83% | solubility [13]: 790 µg/mL (≈ 1790 µM) | cytotoxicity at 24 h, 32 ug/ml [14]: 10.3% | MIC (Pseudomonas aeruginosa): 4 µg/mL (≈ 9.08 µM) | MIC [15]: 8 µg/mL (≈ 18.2 µM) | Ratio (Albumin [16]): 1.43 | Kb (Albumin [17]): 5.15 ×10⁴ L/mol | Kb (Albumin [18]): 5.07 ×10⁴ L/mol | pKa [19]: 5.6 | MIC (Pichia norvegensis): 64 µg/mL (≈ 145 µM) | Ratio (Albumin [20]): 1.51 | Kb (Albumin [21]): 5.63 ×10⁴ L/mol | MIC (Bacillus spizizenii): 4 µg/mL (≈ 9.08 µM)
